Measured values published in PubChem BioAssay AID652011 (Sanford-Burnham Center for Chemical Genomics, 2013).

Molecular target: Endothelial PAS domain-containing protein 1 (Homo sapiens) (UniProt Q99814)
Experiment: HIF reporter inhibition across pancreatic and renal lines – cell-based, luminescence, MIAPaCa-2, 786-0, panel, SAR follow-up (AID 652011)
Conditions: MIAPaCa-2/PANC HIF reporter, luciferase luminescence, desferoxamine, overnight, HIF2a PANC, run 1; at 99 µM (top of the series)
Summary of the method: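 Reagent: Desferoxamine added before compound | Doses: Compounds from 10 mM and 0.3125 mM stocks, 1% DMSO final | Times: Overnight seeding and compound exposure, 37 °C, 5% CO2, 10-min detection | Measured by: One-Glo luciferase luminescence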

Sequence of Endothelial PAS domain-containing protein 1 (Homo sapiens) (Q99814 whole entry, looked up, the tested form may be a part): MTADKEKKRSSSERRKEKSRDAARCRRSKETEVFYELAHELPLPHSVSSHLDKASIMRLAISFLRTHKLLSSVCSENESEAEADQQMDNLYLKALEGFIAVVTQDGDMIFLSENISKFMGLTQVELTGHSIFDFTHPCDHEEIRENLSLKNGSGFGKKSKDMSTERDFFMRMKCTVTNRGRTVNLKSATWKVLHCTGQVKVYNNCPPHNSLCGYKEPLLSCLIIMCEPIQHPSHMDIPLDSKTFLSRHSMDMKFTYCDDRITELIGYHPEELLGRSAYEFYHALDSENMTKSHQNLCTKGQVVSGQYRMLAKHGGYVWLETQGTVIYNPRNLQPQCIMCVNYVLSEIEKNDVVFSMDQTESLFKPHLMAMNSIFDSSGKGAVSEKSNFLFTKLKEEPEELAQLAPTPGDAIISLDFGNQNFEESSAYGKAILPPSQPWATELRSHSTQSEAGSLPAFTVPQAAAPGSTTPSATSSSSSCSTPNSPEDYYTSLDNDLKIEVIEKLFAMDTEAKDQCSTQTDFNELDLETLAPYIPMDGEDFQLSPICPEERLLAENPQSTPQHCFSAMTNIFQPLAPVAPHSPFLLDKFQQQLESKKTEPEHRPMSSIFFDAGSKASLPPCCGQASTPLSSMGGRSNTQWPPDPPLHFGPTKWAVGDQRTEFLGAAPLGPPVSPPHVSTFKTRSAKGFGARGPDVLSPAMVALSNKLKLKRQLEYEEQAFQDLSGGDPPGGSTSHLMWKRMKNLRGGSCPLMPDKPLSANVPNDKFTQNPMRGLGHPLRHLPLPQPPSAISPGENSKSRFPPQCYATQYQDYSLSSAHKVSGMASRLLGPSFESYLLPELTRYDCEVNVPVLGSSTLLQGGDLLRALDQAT

SMILES	inhibition [%]
CCNC(=O)CCc1nc(-c2cccc(F)c2)no1	19.4
CCNC(=O)CCc1nc(-c2ccc(OCC)cc2)no1	-27.3
CNC(=O)CCc1nc(-c2ccc(Cl)cc2)no1	13.4
CCOc1ccc(-c2noc(CCC(=O)O)n2)cc1	109
CNC(=O)CCc1nc(-c2ccc(OC)cc2)no1	36.2
CC(C)(C)c1ccc(-c2noc(CCC(=O)N3CCOCC3)n2)cc1	-33.9
CCC(C)NC(=O)CCc1nc(-c2ccc(C(C)(C)C)cc2)no1 (stereo unspecified)	-20.2
CCc1ccc(-c2noc(CCC(=O)NC(C)(C)C)n2)cc1	-42.9
CC(C)(C)c1ccc(-c2noc(CCC(=O)NC3CCCC3)n2)cc1	94.6
O=C(CCc1nc(-c2ccccc2)no1)NC1CC1	66
CCc1ccc(-c2noc(CCC(=O)NC)n2)cc1	1.82
